Source: ChEMBL document CHEMBL4406880, “Design, synthesis, and bioactivity of dihydropyrimidine derivatives as kinesin spindle protein inhibitors” (Bioorg Med Chem, 2019)

Experiments:
Assay type in all cases: functional
DU-145 = assay: Growth inhibition of human DU145 cells assessed as growth percentage at 10 uM incubated for 48 hrs by sulforhodamine B assay relative to control; settings: DU-145, 48 h, read-out: Activity
Procedure, shortened: (§1)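 NCI-60 one-dose screen: cells in RPMI 1640 with 5% FBS and 2 mM L-glutamine, plated at 5,000–40,000 cells/well and preincubated 24 h at 37 °C, 5% CO2. Compound is added from a DMSO stock to a final 10 µM and incubated 48 h. Cells are TCA-fixed and stained with sulforhodamine B, read at 515 nm. Output is % growth versus untreated control, with a time-zero plate.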

K562 = assay: Growth inhibition of human K562 cells assessed as growth percentage at 10 uM incubated for 48 hrs by sulforhodamine B assay relative to control; settings: K562, 48 h, read-out: Activity
Procedure, shortened: (§2)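 NCI-60 one-dose screen. Cells in RPMI 1640 with 5% FBS and 2 mM L-glutamine, seeded at 5,000–40,000 cells/well according to doubling time, and preincubated overnight at 37 °C, 5% CO2. A time-zero plate was TCA-fixed at drug addition. Compound from DMSO stock, final 10 µM, 48 h; DMSO vehicle controls. Fixation with TCA, 10% final (16% for suspension cells). SRB stain, Tris solubilization, A515. Result given as % growth versus untreated cells.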

T47D = assay: Growth inhibition of human T47D cells assessed as growth percentage at 10 uM incubated for 48 hrs by sulforhodamine B assay relative to control; settings: read-out: Activity
Procedure, shortened: (§3)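 NCI-60 single-dose screen. Cells were grown in RPMI 1640 with 5% FBS and 2 mM L-glutamine and plated at 5,000–40,000 cells/well. After an overnight preincubation at 37 °C in 5% CO2, compound was added at a final 10 µM from a DMSO stock, with DMSO/PBS controls. After 48 h, cells were TCA-fixed and stained with 0.4% SRB, and absorbance was read at 515 nm. Growth is given as a percentage of untreated control.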

MDA-MB-231 = assay: Growth inhibition of human MDA-MB-231 cells assessed as growth percentage at 10 uM incubated for 48 hrs by sulforhodamine B assay relative to control; settings: MDA-MB-231, 48 h, read-out: Activity; procedure, shortened: as §2
TK-10 = assay: Growth inhibition of human TK10 cells assessed as growth percentage at 10 uM incubated for 48 hrs by sulforhodamine B assay relative to control; settings: TK-10, 48 h, read-out: Activity; procedure, shortened: as §3
OVCAR-8 = assay: Growth inhibition of human OVCAR8 cells assessed as growth percentage at 10 uM incubated for 48 hrs by sulforhodamine B assay relative to control; settings: OVCAR-8, 48 h, read-out: Activity; procedure, shortened: as §3
CCRF-CEM = assay: Growth inhibition of human CCRF-CEM cells assessed as growth percentage at 10 uM incubated for 48 hrs by sulforhodamine B assay relative to control; settings: read-out: Activity; procedure, shortened: as §1
SK-MEL-2 = assay: Growth inhibition of human SK-MEL-2 cells assessed as growth percentage at 10 uM incubated for 48 hrs by sulforhodamine B assay relative to control; settings: SK-MEL-2, 48 h, read-out: Activity; procedure, shortened: as §3
M14 = assay: Growth inhibition of human M14 cells assessed as growth percentage at 10 uM incubated for 48 hrs by sulforhodamine B assay relative to control; settings: M14, 48 h, read-out: Activity; procedure, shortened: as §2
NCI-H226 = assay: Growth inhibition of human NCI-H226 cells assessed as growth percentage at 10 uM incubated for 48 hrs by sulforhodamine B assay relative to control; settings: NCI-H226, 48 h, read-out: Activity; procedure, shortened: as §2
MCF7 = assay: Growth inhibition of human MCF7 cells assessed as growth percentage at 10 uM incubated for 48 hrs by sulforhodamine B assay relative to control; settings: MCF7, 48 h, read-out: Activity; procedure, shortened: as §2
EKVX = assay: Growth inhibition of human EKVX cells assessed as growth percentage at 10 uM incubated for 48 hrs by sulforhodamine B assay relative to control; settings: read-out: Activity; procedure, shortened: as §1
HL-60(TB) = assay: Growth inhibition of human HL-60(TB) cells assessed as growth percentage at 10 uM incubated for 48 hrs by sulforhodamine B assay relative to control; settings: HL-60, 48 h, read-out: Activity
Procedure, shortened: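 NCI-60 single-dose screen. Cells in RPMI 1640 with 5% FBS and 2 mM L-glutamine are plated at 5,000–40,000 cells/well and preincubated overnight at 37 °C, 5% CO2. Compound is added from a DMSO stock at 10 µM final for 48 h. Cells are TCA-fixed (suspension cells 16% final) and stained with SRB. Absorbance is read at 515 nm, and percentage growth is calculated against untreated controls with a time-zero plate.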

KM12 = assay: Growth inhibition of human KM12 cells assessed as growth percentage at 10 uM incubated for 48 hrs by sulforhodamine B assay relative to control; settings: KM12, 48 h, read-out: Activity; procedure, shortened: as §2
MOLT-4 = assay: Growth inhibition of human MOLT4 cells assessed as growth percentage at 10 uM incubated for 48 hrs by sulforhodamine B assay relative to control; settings: MOLT-4, 48 h, read-out: Activity; procedure, shortened: as §2
COLO 205 = assay: Growth inhibition of human COLO205 cells assessed as growth percentage at 10 uM incubated for 48 hrs by sulforhodamine B assay relative to control; settings: COLO 205, 48 h, read-out: Activity; procedure, shortened: as §1
SNB-19 = assay: Growth inhibition of human SNB19 cells assessed as growth percentage at 10 uM incubated for 48 hrs by sulforhodamine B assay relative to control; settings: SNB-19, 48 h, read-out: Activity; procedure, shortened: as §3
NCI-H522 = assay: Growth inhibition of human NCI-H522 cells assessed as growth percentage at 10 uM incubated for 48 hrs by sulforhodamine B assay relative to control; settings: NCI-H522, 48 h, read-out: Activity; procedure, shortened: as §2
UO-31 = assay: Growth inhibition of human UO31 cells assessed as growth percentage at 10 uM incubated for 48 hrs by sulforhodamine B assay relative to control; settings: UO-31, 48 h, read-out: Activity; procedure, shortened: as §3
U-251 = assay: Growth inhibition of human U251 cells assessed as growth percentage at 10 uM incubated for 48 hrs by sulforhodamine B assay relative to control; settings: U-251, 48 h, read-out: Activity; procedure, shortened: as §3
Hs-578T = assay: Growth inhibition of human Hs 578T cells assessed as growth percentage at 10 uM incubated for 48 hrs by sulforhodamine B assay relative to control; settings: read-out: Activity; procedure, shortened: as §2
UACC-62 = assay: Growth inhibition of human UACC62 cells assessed as growth percentage at 10 uM incubated for 48 hrs by sulforhodamine B assay relative to control; settings: UACC-62, 48 h, read-out: Activity; procedure, shortened: as §3
MDA-MB-435 = assay: Growth inhibition of human MDA-MB-435 cells assessed as growth percentage at 10 uM incubated for 48 hrs by sulforhodamine B assay relative to control; settings: MDA-MB-435, 48 h, read-out: Activity; procedure, shortened: as §2
IGROV-1 = assay: Growth inhibition of human IGROV1 cells assessed as growth percentage at 10 uM incubated for 48 hrs by sulforhodamine B assay relative to control; settings: IGROV-1, 48 h, read-out: Activity; procedure, shortened: as §2

Structure (SMILES) | growth at 10 µM (DU-145) [%] | growth at 10 µM (K562) [%] | growth at 10 µM (T47D) [%] | growth at 10 µM (MDA-MB-231) [%] | growth at 10 µM (TK-10) [%] | growth at 10 µM (OVCAR-8) [%] | growth at 10 µM (SK-MEL-2) [%] | growth at 10 µM (M14) [%] | growth at 10 µM (NCI-H226) [%] | growth at 10 µM (MCF7) [%] | growth at 10 µM (EKVX) [%] | growth at 10 µM (KM12) [%] | growth at 10 µM (MOLT-4) [%] | growth at 10 µM (COLO 205) [%] | growth at 10 µM (SNB-19) [%] | growth at 10 µM (NCI-H522) [%] | growth at 10 µM (UO-31) [%] | growth at 10 µM (U-251) [%] | growth at 10 µM (Hs-578T) [%] | growth at 10 µM (UACC-62) [%] | further results
CC1=C(C(=O)OC(C)C)C(c2ccc3c(c2)OCO3)NC(=S)N1 (racemic) | 109 | 107 | 91.4 | 101 | 98 | 102 | 102 | 99 | 84.1 | 98.7 | 94.4 | 108 | 110 | 123 | 95.5 | 86.4 | 84.5 | 102 | 97.3 | 85.2 | growth at 10 µM (CCRF-CEM): 105%; growth at 10 µM (HL-60(TB)): 105%; growth at 10 µM (MDA-MB-435): 106%; growth at 10 µM (IGROV-1): 99.9%
CC1=C(C(=O)c2ccccc2)C(c2ccc3c(c2)OCO3)NC(=S)N1 (racemic) | 78.7 | 24.6 | 67.9 | 79.1 | 66 | 46.7 | 60.5 | 34.6 | 66.5 | 22 | 73.5 | 20 | 36.6 | 47.6 | 63.8 | 38.3 | 55.7 | 37.5 | 23.4 | 51.6 | growth at 10 µM (CCRF-CEM): 41.2%; growth at 10 µM (HL-60(TB)): 2.6%; growth at 10 µM (MDA-MB-435): -49.5%; growth at 10 µM (IGROV-1): 46.1%
COCCOC(=O)C1=C(C)NC(=S)NC1c1ccc2c(c1)OCO2 (racemic) | 108 | 91.8 | 94.8 | 105 | 104 | 102 | 93 | 104 | 90.2 | 89.6 | 105 | 100 | 96.9 | 117 | 100 | 94.3 | 87.8 | 104 | 104 | 102 | growth at 10 µM (CCRF-CEM): 104%; growth at 10 µM (HL-60(TB)): 92.1%; growth at 10 µM (MDA-MB-435): 104%; growth at 10 µM (IGROV-1): 105%
COCCOC(=O)C1=C(C)NC(=S)N(C(C)=O)C1c1ccc2c(c1)OCO2 (racemic) | 106 | 94.3 | 86.9 | 97.8 | 102 | 99.3 | 108 | 96.1 | 96.6 | 102 | 94.1 | 95.9 | 103 | 100 | 99.3 | 91.6 | 82 | 94.8 | 93.7 | 98.2 | growth at 10 µM (HL-60(TB)): 97.8%; growth at 10 µM (MDA-MB-435): 103%; growth at 10 µM (IGROV-1): 106%
CC(=O)N1C(=S)NC(C)=C(C(=O)OCc2ccccc2)C1c1ccc2c(c1)OCO2 (racemic) | 95 | 55.4 | 58.1 | 84.5 | 100 | 80.3 | 88.6 | 54 | 96.3 | 92.1 | 96.8 | 71.1 | 58.7 | 91.8 | 87.8 | 75.7 | 85.4 | 58.2 | 76.8 | 75.3 | growth at 10 µM (HL-60(TB)): 33.6%; growth at 10 µM (MDA-MB-435): 60.1%; growth at 10 µM (IGROV-1): 98%
CC1=C(C(=O)OCc2ccccc2)C(c2ccc3c(c2)OCO3)n2c(nc3ccccc32)N1 (racemic) | 49 to 53.5 | 13.8 to 25 | 31 to 40.9 | 64 to 68.6 | 64 to 65.6 | 39 to 46.7 | 33 to 47.8 | 28.1 to 35 | 58 to 58.2 | 9 to 20.6 | 42 to 64.4 | 15 to 17.3 | 37.1 to 41 | 37.2 to 43 | 33 to 41.6 | 8 to 26.3 | 28 to 51.1 | 31 to 36.3 | 0.75 to 14 | 22 to 46.2 | growth at 10 µM (CCRF-CEM): 24.9 to 31%; growth at 10 µM (IGROV-1): 36 to 41.4%
CC(=O)N1C(=S)NC(C)=C(C(=O)OCC(C)C)C1c1ccc2c(c1)OCO2 (racemic) | 99.6 | 78.2 | 66.7 | 88.7 | 95.4 | 95.9 | 102 | 96.4 | 94.6 | 104 | 99.8 | 93.8 | 95.1 | 101 | 97.9 | 74.9 | 91.8 | 87.5 | 89.2 | 85.7 | growth at 10 µM (HL-60(TB)): 98.5%; growth at 10 µM (MDA-MB-435): 95.5%; growth at 10 µM (IGROV-1): 112%
